# This is a sample that favours compounds with a hit; in the whole collection about 2.1% have one here.
# PKA-R2B activ = activators of PKA-R2B holoenzyme, primary screen, biochemical, fluorescence polarization, Cy5-IP20, human | activation, % at 11.4 µM | PKA-R2B holoenzyme dissociation; R2B truncated from residue 108, S112A mutant; 0% DMSO only, 100% 113 µM cGMP | cAMP-dependent protein kinase catalytic subunit beta (Homo sapiens) + cAMP-dependent … | 340,000 compounds, 0.079% hits;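 active = activation above a cutoff set at the mean over all compounds plus 3 SD, cut at about 18% in these data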;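 note: higher means more holoenzyme dissociation and a rise in polarization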
# Target sequence (P31323 whole entry, looked up, other chains not shown, the tested form may be a part): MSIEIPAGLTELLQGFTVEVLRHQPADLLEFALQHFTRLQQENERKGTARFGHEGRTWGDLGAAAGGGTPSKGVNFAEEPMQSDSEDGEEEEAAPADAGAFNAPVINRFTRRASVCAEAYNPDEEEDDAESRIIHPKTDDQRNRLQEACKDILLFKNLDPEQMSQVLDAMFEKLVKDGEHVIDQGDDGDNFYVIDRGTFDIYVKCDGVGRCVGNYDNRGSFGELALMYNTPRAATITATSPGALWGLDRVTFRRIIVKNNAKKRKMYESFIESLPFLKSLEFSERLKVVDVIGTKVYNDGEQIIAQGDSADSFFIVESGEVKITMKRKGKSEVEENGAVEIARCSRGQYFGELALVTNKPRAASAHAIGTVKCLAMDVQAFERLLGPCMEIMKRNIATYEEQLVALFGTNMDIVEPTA
# PKA-R1A act = activators of PKA-R1A holoenzyme, primary screen, biochemical, fluorescence polarization, Cy5-IP20, bovine R1A, mouse PKAc; cAMP-dependent protein kinase type I-alpha regulatory subunit (Bos taurus) + …; PKA-R1A dissociation; scaled: DMSO 0%, 113 µM cGMP 100%; activation, % at 11.4 µM; 340,000 compounds, 0.083% hits; AID 504707, 2011;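 active = percent activation above the mean of all tested compounds plus 3 SD, cut at about 19% in these data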;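 note: higher means more PKAc released from R1A so a rise in polarization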
# MsrA inhibitor = bovine MsrA enzyme inhibitors, primary screen, biochemical, absorbance, HTS. purified bovine MsrA, absorbance read-out. 360,000 compounds, 0.75% hits. Methionine sulfoxide reductase A (Bos taurus). inhibition, % at 15.5 µM; in the data active = inhibition above about 4.5%;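 note: 0% = vehicle wells with enzyme and 100% = reference inhibitor wells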
# IMP-1 inh-1 = IMP-1 metallo-beta-lactamase inhibitors, primary screen, biochemical, epi-absorbance readout, Pseudomonas aeruginosa enzyme. purified IMP-1, nitrocefin hydrolysis, epi-absorbance fluorescence. 290,000 compounds, 0.45% hits. AID 1556, 2009. metallo-beta-lactamase IMP-1 (Pseudomonas aeruginosa). inhibition, % at 5.6 µM;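 active = inhibition above the mean plus 3 SD of all compounds in the same screening run, cut at about 4.5% in these data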;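 note: 0% = IMP-1 with DMSO and 100% = DMSO wells lacking enzyme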
#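 Assay system: purified IMP-1; Quantity: IMP-1 0.2 nM before substrate addition; Medium: HEPES buffer pH 7.1 with ZnSO4 and Brij 35; Incubation: 15 min enzyme–compound preincubation, then 25 min nitrocefin reaction, 25 °C; Signal: fluorescence quenching readout, ex 480/em 530 nm; Controls: DMSO with and without IMP-1; Repeats: singlicate testing.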
# VIM-2 inh = VIM-2 metallo-beta-lactamase inhibitors, primary screen, biochemical, epi-absorbance readout, Pseudomonas aeruginosa enzyme; AID 1527, 2009; inhibition, % at 5.6 µM; purified VIM-2, nitrocefin hydrolysis, epi-absorbance fluorescence; 290,000 compounds, 0.89% hits;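 active = inhibition above the mean of all tested compounds plus 3 SD, cutoff set per screening run, cut at about 7.5% in these data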;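 note: red hydrolysis product quenches plate fluorescence so inhibitors raise well fluorescence; 0% = enzyme with DMSO and 100% = DMSO without enzyme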
# MsrA act = bovine MsrA enzyme activators, primary screen, biochemical, absorbance, HTS | Methionine sulfoxide reductase A (Bos taurus) | purified bovine MsrA, absorbance read-out | activation, % at 10.6 µM | 360,000 compounds, 0.3% hits | AID 602163, 2012; in the data active = activation above about 7.5%;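 note: 0% = vehicle and 100% = reference activator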
# IMP-1 inh-2 = IMP-1 metallo-beta-lactamase inhibitors, confirmation, selectivity assay for selective VIM-2 inhibitor project, biochemical, epi-absorbance readout, triplicate; shares compounds with VIM-2 inh; inhibition, % at 5.6 µM; 1,300 tested, under 10 active; AID 1856, 2009; purified IMP-1, nitrocefin hydrolysis, epi-absorbance fluorescence; call rule not given here;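 note: 0% = enzyme with vehicle and 100% = vehicle without enzyme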
# VIM-2 FRET inh = VIM-2 inhibitors in FRET format, confirmation, artefact control for selective VIM-2 inhibitor project, biochemical, epi-absorbance artifact exclusion; purified VIM-2, CCF2 FRET substrate hydrolysis; inhibition, % at 5.6 µM; 1,300 compounds, 23% hits; shares compounds with VIM-2 inh; AID 1857, 2009;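 active = inhibition above the mean of all tested compounds plus 3 SD, cut at about 19% in these data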;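 note: 0% = VIM-2 plus DMSO and 100% = no enzyme wells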
# TEM-1 inh = TEM-1 serine beta-lactamase inhibitors, counter-screen for VIM-2 inhibitor project, biochemical, epi-absorbance, HTS; Purified TEM-1, nitrocefin hydrolysis, epi-absorbance fluorescence; inhibition, % at 5.6 µM; 1,300 compounds, 3% hits; shares compounds with VIM-2 inh; AID 1866, 2009;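 active = inhibition above that campaign's mean inhibition plus 3 SD, cut at about 0.46% in these data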;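 note: 0% = TEM-1 with DMSO and 100% = TEM-1 with 100 µM potassium clavulanate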
# Target sequence (P62593 whole entry, looked up): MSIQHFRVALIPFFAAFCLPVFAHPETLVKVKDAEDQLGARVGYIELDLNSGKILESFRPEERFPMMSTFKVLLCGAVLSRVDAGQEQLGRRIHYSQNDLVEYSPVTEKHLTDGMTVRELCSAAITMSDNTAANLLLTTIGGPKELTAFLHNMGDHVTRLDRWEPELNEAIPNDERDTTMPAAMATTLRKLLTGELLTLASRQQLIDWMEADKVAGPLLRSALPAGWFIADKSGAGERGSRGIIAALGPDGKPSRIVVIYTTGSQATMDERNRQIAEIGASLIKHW
# VIM-2 confirm 2 = VIM-2 metallo-beta-lactamase inhibitors, confirmation, biochemical, epi-absorbance, hits shared with IMP-1 screen | shares compounds with VIM-2 inh | purified VIM-2, nitrocefin hydrolysis | inhibition, % at 5.6 µM | 1,300 compounds, 96% hits;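 active = inhibition of the VIM-2 beta-lactamase enzyme above about 11% from the earlier first-round screen, limit read from the data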;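 note: 0% = VIM-2 with DMSO and 100% = buffer wells without enzyme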
# Numbers without * were called inactive; nt = no result shown.
SMILES,PKA-R2B activ,PKA-R1A act,MsrA inhibitor,IMP-1 inh-1,VIM-2 inh,MsrA act,IMP-1 inh-2,VIM-2 FRET inh,TEM-1 inh,VIM-2 confirm 2
CCCc1cc(NCCCN(C)C)n2c(nc3ccccc32)c1C#N,6,3,1,-2,21*,-3,0,0,2.0*,35*
Brc1ccccc1OCCCCn1cnc2ccccc21,-3,-2,1,1,-3,-1,nt,nt,nt,nt
CC1(C(=O)Nc2ccc3c(c2)OCCO3)CSCC(=O)N1C1CC1 (stereo unspecified),nt,nt,-1,nt,nt,nt,nt,nt,nt,nt
CSc1nc2sc3c(c2c(=S)[nH]1)CC(C)(C)OC3,-13,2,2,-2,15*,-1,-3,21*,-7,19*
CCOC(=O)N1CCN(C(=O)c2ccc3c(c2)N(C)C(=O)/C(=C\c2ccc(OCC)c(OC)c2)S3)CC1,2,-9,2,-4,-1,-10,nt,nt,nt,nt
O=C(CSc1nnc(NC(=O)c2cccc(F)c2)s1)NCC1CCCO1 (stereo unspecified),6,-16,3,-1,17*,-5,-2,26*,-5,15*
C=CCSc1nnc2nc3c(nn12)c1cc(C)ccc1n3CC=C,-13,1,-1,-3,15*,-1,-2,3,-5,19*
CN(C)C(=O)c1ccc(Nc2nc(-c3cccs3)nc3ccccc23)cc1,2,-3,2,-1,22*,-2,-3,0,-7,25*
CCOc1ccc(NC(=O)C2C3C=CC4(O3)C2C(=O)N(Cc2cccnc2)C4C(=O)NC2CCCCC2)cc1 (stereo unspecified),-1,0,nt,-4,0,-2,nt,nt,nt,nt
O=C(O)c1ccc(N/N=C/c2ccnc3ccccc23)cc1,6,5,0,-3,-2,2,nt,nt,nt,nt
CCSc1nnc2ccc(-c3ccc(OC)c(OC)c3)nn12,-2,-8,2,-4,31*,-3,-4,1,-8,44*
COc1ccccc1N1C(=O)C(Cl)=C(Nc2ccccc2O)C1=O,3,-7,2,-1,1,-3,nt,nt,nt,nt
Cc1cccc(C(=O)Oc2ccc3ccc(O)cc3c2)c1,-9,-9,-1,-5,-2,-3,nt,nt,nt,nt
O=C(Nc1c(-c2ccccc2)nc2ccccn12)c1ccccc1,-1,3,2,0,0,-5,nt,nt,nt,nt
Cc1cc(Nc2ccc(F)c(Cl)c2)n2nc(C)nc2n1,-1,2,0,-5,1,0,nt,nt,nt,nt
Cc1ccc(/C=c2\sc3nc(-c4cccnc4)nn3c2=O)cc1,6,3,0,-3,56*,-5,-2,65*,-5,60*
CN1CCN(c2cc(N3CCN(C(=O)c4ccco4)CC3)c3c4c(onc24)-c2ccccc2C3=O)CC1,-6,-3,nt,0,17*,-3,-2,-12,-10,24*
Cc1c(OCC(=O)N2CCC(C(N)=O)CC2)ccc2c1oc(=O)c1ccccc12,-5,-7,0,-4,23*,1,-4,-1,-12,31*
C[C@@H]1CN([C@H](C)CO)S(=O)(=O)c2ccc(Br)cc2O[C@H]1CN(C)C(=O)C1CCCCC1,-11,-3,0,nt,nt,-3,nt,nt,nt,nt
COc1cnc(-c2ccccn2)nc1Oc1cccc(C(F)(F)F)c1,-9,8,0,-5,45*,-2,-5,-29,-5,60*
Cn1c(C(=O)NCCCN2CCCCCC2)cc2c(=O)n(C)c3ccccc3c21,1,-1,0,1,22*,0,0,-2,-4,29*
N=C1/C(=C\c2ccc(-c3cccc(Cl)c3)o2)C(=O)N=C2SC=C(c3ccccc3)N12,-3,-3,0,2,-1,-6,nt,nt,nt,nt
O=c1ccn(C2CC(O)C(COC(c3ccccc3)(c3ccccc3)c3ccccc3)O2)c(=O)[nH]1 (stereo unspecified),nt,nt,2,nt,nt,nt,nt,nt,nt,nt
CC1CCN(C(=O)COC(=O)CNC(=O)C23CC4CC(CC(C4)C2)C3)CC1,-11,-4,-1,nt,nt,-1,nt,nt,nt,nt
Cc1cc(C)c2c(N)c3ccccc3nc2n1,-2,-6,2,-3,16*,-5,-3,-7,-6,33*
SMILES,PKA-R2B activ,PKA-R1A act,MsrA inhibitor,IMP-1 inh-1,VIM-2 inh,MsrA act,IMP-1 inh-2,VIM-2 FRET inh,TEM-1 inh,VIM-2 confirm 2
O=C1CCCN1CCCNc1ccc2nnc(CCC(=O)N3CCN(c4ccc(F)cc4)CC3)n2n1,-1,1,0,-1,-2,1,nt,nt,nt,nt
CC(=O)N1CCN(S(=O)(=O)c2ccc(C)cc2)C1c1ccc(N(C)C)cc1 (stereo unspecified),5,5,0,-3,31*,0,-3,51*,-4,37*
COC(=O)c1c(C(=O)OC)c2cc(C(=O)c3ccccc3)ccn2c1Cl,8,-5,0,-6,7,2,nt,nt,nt,nt
CC1(C)Cc2c(c(-c3ccco3)nc3sc4c(NCCN5CCOCC5)ncnc4c23)CO1,-1,3,2,1,-3,-4,nt,nt,nt,nt
CCn1c2ccccc2c2nnc(SCC(N)=O)nc21,-7,0,3,-5,5,-2,nt,nt,nt,nt
COc1ccc(Cn2c3ccc(OC)cc3c3nc4ccccc4nc32)cc1,-5,8,0,0,0,-4,nt,nt,nt,nt
CCSc1ccc2nnc(-c3ccc(F)cc3)n2n1,-1,5,0,-2,14*,-4,-1,-4,0,24*
CCc1c(C)c(C#N)c2nc3ccccc3n2c1NC,-10,-8,1,-3,14*,-8,-4,1,-7,21*

# High-throughput results as filed in PubChem.
